Activity calls are given as the source filed them. The calls are words filed in the database; no cut-off is given here.
Columns and labels:
M21 [1] = experiment: Inhibition of nuclear translocation of thioredoxin 1 in human M21 cells at 50 uM after 18 hrs by immunocytochemistry; type: functional, cell-based
In short: (§1)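 M21 cells seeded on fibronectin-coated coverslips, held 18 h at 37 °C, then treated with compounds (5–50 µM; reference agents 0.1–40 µM) or 0.1% DMSO. Fixed in 3.7% formaldehyde, permeabilized with 0.1% saponin, and blocked in 3% BSA. Stained 1 h at 37 °C with anti-thioredoxin-1 monoclonal (1/200), then with Alexa-488 anti-mouse IgG plus DAPI for nuclei.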

MCF7 [2] = experiment: Growth inhibition of human MCF7 cells after 48 hrs by sulforhodamine B assay; type: functional; details: for GI50: MCF7, 48 h
In short: (§2)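 NCI-style sulforhodamine B assay. HT-29 (5×10³), M21 or MCF-7 (3.5×10³) cells were grown 24 h, then given DMSO-solubilized drug at 100 to 0.7 µM final (DMSO <0.5%) for 48 h. Fixed in cold 10% TCA, stained with 0.1% SRB, read at 585 nm after subtracting a day-0 plate. Inhibition is relative to DMSO controls; GI50 from at least triplicate runs.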

HT-29 = experiment: Growth inhibition of human HT29 cells after 48 hrs by sulforhodamine B assay; type: functional; details: for GI50: HT-29, 48 h; in short: as §2
M21 [3] = experiment: Growth inhibition of human M21 cells after 48 hrs by sulforhodamine B assay; type: functional; details: for GI50: M21, 48 h; in short: as §2
M21 [4] = experiment: Inhibition of nuclear translocation of thioredoxin 1 in human M21 cells at 5 uM after 18 hrs by immunocytochemistry; type: functional, cell-based; in short: as §1
MCF7 [5] = experiment: Cell cycle arrest in human MCF7 cells assessed as G2/M phase accumulation at 2 times GI50 after 24 hrs by flow cytometry
MCF7 [6] = experiment: Cell cycle arrest in human MCF7 cells assessed as G0/G1 phase accumulation at 2 times GI50 after 24 hrs by flow cytometry
MCF7 [7] = experiment: Cell cycle arrest in human MCF7 cells assessed as S phase accumulation at 2 times GI50 after 24 hrs by flow cytometry
M21 [8] = experiment: Inhibition of nuclear translocation of thioredoxin 1 in human M21 cells at 25 uM after 18 hrs by immunocytochemistry; type: functional, cell-based; in short: as §1
MCF7 [9] = experiment: Cell cycle arrest in human MCF7 cells assessed as S phase accumulation at 2 times GI50 after 24 hrs by flow cytometry; type: functional
MCF7 [10] = experiment: Cell cycle arrest in human MCF7 cells assessed as […] phase accumulation at 2 times GI50 after 24 hrs by flow cytometry; type: functional
MCF7 [11] = experiment: Cell cycle arrest in human MCF7 cells assessed as G2/M phase accumulation at 2 times GI50 after 24 hrs by flow cytometry; type: functional

| SMILES | GI50 (MCF7 [2]) | GI50 (HT-29) | Activity (M21 [1]) | GI50 (M21 [3]) | Activity (M21 [4]) | Activity (MCF7 [5]) | Activity (MCF7 [6]) | Activity (MCF7 [7]) | further results |
| --- | --- | --- | --- | --- | --- | --- | --- | --- | --- |
| O=C(NCCCl)Nc1cccc(Oc2ccccc2)c1 |  |  | inactive |  |  |  |  |  |  |
| c1ccc2cc(NC3=NCCO3)ccc2c1 | 4.5 µM | 2 µM | Active | 3.5 µM | Active |  |  |  |  |
| Ic1ccc(NC2=NCCO2)cc1 |  |  |  |  | Active | 76% | 14% | 10% |  |
| O=C(CCl)NC(=O)Nc1ccc(I)cc1 |  |  |  |  | Active | 10% | 68% | 22% |  |
| c1cc(OC2CCCC2)ccc1NC1=NCCO1 | 23.1 µM | 16.1 µM | Active | 21.1 µM |  | 7% | 70% | 23% |  |
| O=C(NCCCl)Nc1cccc(OC2CCCCCC2)c1 |  |  | Active |  |  |  |  |  | Activity (MCF7 [9]): 22%; Activity (MCF7 [10]): 72%; Activity (MCF7 [11]): 6% |
| O=C(CCl)NC(=O)NC1c2ccccc2-c2ccccc21 |  |  |  |  | inactive |  |  |  |  |
| c1ccc2c(c1)-c1ccccc1C2NC1=NCCO1 |  |  | Active |  |  |  |  |  |  |
| O=C(CCl)NC(=O)Nc1ccc2c(c1)CCC2 |  |  |  |  | Active |  |  |  |  |
| O=C(NCCCl)Nc1cccc(OC2CCCC2)c1 |  |  | Active |  |  |  |  |  | Activity (MCF7 [9]): 24%; Activity (MCF7 [10]): 64%; Activity (MCF7 [11]): 12% |
| CCNC(=O)Nc1ccc2c(c1)CCC2 |  |  |  |  |  |  |  |  | Activity (MCF7 [2]): inactive; Activity (HT-29): inactive; Activity (M21 [3]): inactive |
| c1cc(C2CCCCC2)ccc1NC1=NCCO1 | 17.5 µM | 12.8 µM | Active | 17.8 µM |  | 11% | 73% | 16% |  |
| O=C(NCCCl)Nc1ccc(C2CCCCC2)cc1 |  |  | Active |  |  |  |  |  | Activity (MCF7 [9]): 13%; Activity (MCF7 [10]): 71%; Activity (MCF7 [11]): 16% |
| c1cc2c(cc1NC1=NCCO1)CCC2 |  |  | Active |  |  |  |  |  | Activity (M21 [8]): Active |
| c1cc(NC2=NCCO2)cc(OC2CCCC2)c1 | 62.1 µM | 52.2 µM | Active | 76.9 µM |  | 6% | 77% | 17% |  |
| Cc1ccc(NC(=O)NCCCl)cc1 |  |  | Active |  |  |  |  |  |  |
| Cc1ccc(NC2=NCCO2)cc1 |  |  | inactive |  |  |  |  |  |  |
| O=C(NCCCl)Nc1ccc2c(c1)CCC2 |  |  |  |  |  |  |  |  | Activity (M21 [8]): Active |
| CC(C)(C)c1ccc(NC2=NCCO2)cc1 |  |  |  |  | inactive | 74% | 15% | 11% |  |
| CC(C)(C)c1ccc(NC(=O)NC(=O)CCl)cc1 |  |  |  |  | Active | 19% | 61% | 20% |  |
| Cc1ccc(NC(=O)NC(=O)CCl)cc1 |  |  |  |  | Active |  |  |  |  |
| CCNC(=O)Nc1ccc(C2CCCCC2)cc1 |  |  |  |  |  |  |  |  | Activity (MCF7 [2]): inactive; Activity (HT-29): inactive; Activity (M21 [3]): inactive |
| CCNC(=O)Nc1ccc(OC2CCCCC2)cc1 |  |  |  |  |  |  |  |  | Activity (MCF7 [2]): inactive; Activity (HT-29): inactive; Activity (M21 [3]): inactive |
| CCNC(=O)Nc1cccc(OC2CCCCCC2)c1 |  |  |  |  |  |  |  |  | Activity (MCF7 [2]): inactive; Activity (HT-29): inactive; Activity (M21 [3]): inactive |
| Cc1ccc(NC(=O)NC(=O)CCl)cc1C |  |  |  |  | inactive |  |  |  |  |
| O=C(NCCCl)NC1c2ccccc2-c2ccccc21 |  |  | Active |  |  |  |  |  |  |

More lines, main results first:

| GI50 (MCF7 [2]) | GI50 (HT-29) | SMILES | Activity (M21 [1]) | GI50 (M21 [3]) | Activity (M21 [4]) | Activity (MCF7 [5]) | Activity (MCF7 [6]) | Activity (MCF7 [7]) | further results |
| --- | --- | --- | --- | --- | --- | --- | --- | --- | --- |
| 24.1 µM | 53.4 µM | C1COC(NC2C3CC4CC(C3)CC2C4)=N1 (stereo not given) | Active | 60.7 µM |  |  |  |  |  |
| 1.5 µM | 2.3 µM | O=C(CCl)NC(=O)Nc1ccc(C2CCCCC2)cc1 |  | 0.9 µM | Active | 24% | 25% | 51% |  |
| 12.2 µM | 5.5 µM | c1ccc(Oc2cccc(NC3=NCCO3)c2)cc1 | inactive | 9.6 µM |  |  |  |  | Activity (M21 [8]): inactive |
| 6.2 µM | 5.1 µM | O=C(CCl)NC(=O)NC1C2CC3CC(C2)CC1C3 (stereo not given) |  | 3.2 µM |  |  |  |  |  |
| 79.7 µM | 37.5 µM | O=C(NCCCl)Nc1ccc(OCc2ccccc2)cc1 | inactive |  |  |  |  |  | Activity (M21 [3]): inactive |
| 3.5 µM | 2 µM | c1ccc(Oc2ccc(NC3=NCCO3)cc2)cc1 | inactive | 3.1 µM | inactive |  |  |  |  |
| 7.6 µM | 4.9 µM | O=C(CCl)NC(=O)Nc1ccc2ccccc2c1 |  | 3.7 µM | inactive |  |  |  |  |
| 11.1 µM | 10.3 µM | c1ccc(COc2ccc(NC3=NCCO3)cc2)cc1 | Active | 15.9 µM |  |  |  |  | Activity (M21 [8]): Active |
| 4.7 µM | 3.1 µM | O=C(CCl)NC(=O)Nc1ccc(OC2CCCCC2)cc1 |  | 5 µM | Active | 10% | 70% | 20% |  |
| 3.9 µM | 2.3 µM | O=C(CCl)NC(=O)Nc1ccc(-c2ccccc2)cc1 |  | 1.4 µM | Active |  |  |  |  |
| 3.6 µM | 2.3 µM | O=C(CCl)NC(=O)Nc1ccc(OC2CCCCCC2)cc1 |  | 5 µM | Active | 11% | 59% | 30% |  |
| 14.8 µM | 6.9 µM | c1cc(NC2=NCCO2)cc(OC2CCCCCC2)c1 | Active | 14.4 µM |  | 24% | 48% | 28% | Activity (M21 [8]): Active |
| 2.6 µM | 0.8 µM | c1ccc(COc2cccc(NC3=NCCO3)c2)cc1 |  | 1.5 µM | inactive |  |  |  |  |
| 42 µM | 8.3 µM | O=C(NCCCl)Nc1ccc(-c2ccccc2)cc1 | Active | 14.5 µM |  |  |  |  | Activity (M21 [8]): Active |
| 10.6 µM | 5.8 µM | c1ccc(-c2ccc(NC3=NCCO3)cc2)cc1 | Active | 8.8 µM |  |  |  |  | Activity (M21 [8]): Active |
| 7.2 µM | 6.9 µM | O=C(CCl)NC(=O)Nc1cccc(OC2CCCCCC2)c1 |  | 4.2 µM | Active | 11% | 58% | 31% |  |
| 26.8 µM | 16.6 µM | c1cc(OC2CCCCCC2)ccc1NC1=NCCO1 | Active | 27.1 µM |  | 4% | 82% | 14% |  |
| 8.1 µM | 5.2 µM | O=C(CCl)NC(=O)Nc1cccc(Oc2ccccc2)c1 |  | 5.3 µM | Active |  |  |  |  |
| 4.6 µM | 2.6 µM | O=C(CCl)NC(=O)Nc1ccc(OCc2ccccc2)cc1 |  | 5.1 µM | inactive |  |  |  |  |
| 6.3 µM | 3.8 µM | O=C(CCl)NC(=O)Nc1cccc(OC2CCCCC2)c1 |  | 2.7 µM | Active | 7% | 73% | 20% |  |
| 6.2 µM | 6.5 µM | O=C(CCl)NC(=O)Nc1cccc(OCc2ccccc2)c1 |  | 4.5 µM | inactive |  |  |  |  |
| 15.9 µM | 4.4 µM | c1cc(NC2=NCCO2)cc(OC2CCCCC2)c1 | Active | 12 µM |  | 38% | 43% | 19% | Activity (M21 [8]): Active |
| 3.9 µM | 3.1 µM | O=C(CCl)NC(=O)Nc1ccc(OC2CCCC2)cc1 |  | 2.9 µM | Active | 9% | 58% | 33% |  |
| 19.1 µM | 12.6 µM | c1cc(OC2CCCCC2)ccc1NC1=NCCO1 | Active | 20.8 µM |  | 5% | 82% | 13% |  |
| 6.2 µM | 3.1 µM | O=C(CCl)NC(=O)Nc1cccc(OC2CCCC2)c1 |  | 3.5 µM | Active | 13% | 53% | 34% |  |
| 4.2 µM | 3.6 µM | O=C(CCl)NC(=O)Nc1ccc(Oc2ccccc2)cc1 |  | 4.2 µM | inactive |  |  |  |  |
| 11.3 µM | 50.6 µM | O=C(NCCCl)NC1C2CC3CC(C2)CC1C3 (stereo not given) | inactive |  |  |  |  |  | Activity (M21 [3]): inactive |

Reference: ChEMBL document CHEMBL1155784, “Aromatic 2-chloroethyl urea derivatives and bioisosteres. Part 2: Cytocidal activity and effects on the nuclear translocation of thioredoxin-1, and the cell cycle progression” (2008)
